# Test results taken from PubChem BioAssay.
# The source made the active and inactive calls.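 How the source made its calls, unless noted: active means Her2 level under about 52% in both replicate screens, with viability over 70% of control (limit read from the data); inconclusive means Her2 under the limit in one screen only, or viability under 70%; inactive means Her2 level above the set limit.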
# How the values were obtained:
# [1] = reducers of endogenous Her2 protein level, primary screen, SKBR3 breast tumor cells, AlphaScreen, ATP viability (AID 461); conditions: 18-24 h, measured here: SKBR3 viability, ATP luminescence, at 10 µM;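 on Her2 level: lower value means less Her2 protein in the cells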;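 on viability: percent of carrier control wells set as 100% viability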
# [2] = molecular target: Receptor tyrosine-protein kinase erbB-2 (Homo sapiens) (UniProt P04626); assay: as above; conditions: 18-24 h, at 10 µM, stronger effect = lower value
# [3] = SK-BR-3 cell growth inhibitors, pilot screen, 24 h, human (AID 572;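 active means viability at or below 10% of carrier control in both of two separate runs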;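 further: compound exposure lasted between 18 and 24 h rather than exactly 24 h; 100% = carrier-treated control wells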); conditions: SK-BR-3 viability, CellTiter-Glo luminescence, at 10 µM, stronger effect = lower value
# [4] = HUVEC growth inhibition – cell-based, human, primary screen (AID 575;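 active means viability at or below 30% in both replicate assays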;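 further: 100% = median of untreated cell wells with 0.1% DMSO on each plate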); conditions: HUVEC proliferation, CellTiter-Glo luminescence, 72 h; at 10 µM; stronger effect = lower value
# Summary of the method: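 system = HUVEC primary cells | amount = 1250 cells/well | buffer or medium = supplemented EBM, 2% fetal bovine serum | dosing = single-point 10 µM, DMSO 0.1% final | times = 72 h compound incubation | detection = CTG luminescence | read-out = % viability relative to median vehicle-well signal on each plate | control set = vehicle and MePR control wells | format = collagen-coated 384-well format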
# [5] = growth inhibitors of H69AR lung tumor, primary screen, human, duplicate replicates (AID 580;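 active means viability at or under a set limit in both replicates, limit being median viability minus 3 SD, cut at about 48% in these data, passing the limit was not always enough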;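 further: 100% = mean luminescence of untreated wells and 0% = no signal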); conditions: H69AR lung tumor cells viability, ATP luminescence, 72 h; at 10 µM; stronger effect = lower value
# [6] = reversal of MRP1-mediated doxorubicin resistance, pilot screen, H69AR cells, doxorubicin co-treatment (AID 601;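 active means viability loss from added drug above about 55%, and viability with drug at most 40%, in both replicates, limit read from the data, passing the limit was not always enough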); conditions: CellTiter-Glo, 72 h, at 10 µM; for differential viability (reversal): stronger effect = higher value
# [7] = 384-well plate pilot, post-Golgi transport modulator project, inhibition of yeast transport mutant growth (AID 636; in the data active means inhibition above about 31%); conditions: absorbance 615 nm, about 18 h, stronger effect = higher value
# [8] = growth suppression of yeast trafficking mutant, preliminary HTS, modulators of trafficking downstream of Golgi apparatus project, 1536-format plate, OD 615 nm (AID 637; in the data active means inhibition above about 30%); conditions: yeast transport mutant growth, absorbance 615 nm, 18 h; stronger effect = higher value
# [9] = H69AR cells + 2 uM doxorubicin, measured here: viability with 2 uM doxorubicin, stronger effect = lower value
# [10] = H69AR cells, compound alone cytotoxicity
# Receptor tyrosine-protein kinase erbB-2 (Homo sapiens), sequence (P04626 whole entry, looked up): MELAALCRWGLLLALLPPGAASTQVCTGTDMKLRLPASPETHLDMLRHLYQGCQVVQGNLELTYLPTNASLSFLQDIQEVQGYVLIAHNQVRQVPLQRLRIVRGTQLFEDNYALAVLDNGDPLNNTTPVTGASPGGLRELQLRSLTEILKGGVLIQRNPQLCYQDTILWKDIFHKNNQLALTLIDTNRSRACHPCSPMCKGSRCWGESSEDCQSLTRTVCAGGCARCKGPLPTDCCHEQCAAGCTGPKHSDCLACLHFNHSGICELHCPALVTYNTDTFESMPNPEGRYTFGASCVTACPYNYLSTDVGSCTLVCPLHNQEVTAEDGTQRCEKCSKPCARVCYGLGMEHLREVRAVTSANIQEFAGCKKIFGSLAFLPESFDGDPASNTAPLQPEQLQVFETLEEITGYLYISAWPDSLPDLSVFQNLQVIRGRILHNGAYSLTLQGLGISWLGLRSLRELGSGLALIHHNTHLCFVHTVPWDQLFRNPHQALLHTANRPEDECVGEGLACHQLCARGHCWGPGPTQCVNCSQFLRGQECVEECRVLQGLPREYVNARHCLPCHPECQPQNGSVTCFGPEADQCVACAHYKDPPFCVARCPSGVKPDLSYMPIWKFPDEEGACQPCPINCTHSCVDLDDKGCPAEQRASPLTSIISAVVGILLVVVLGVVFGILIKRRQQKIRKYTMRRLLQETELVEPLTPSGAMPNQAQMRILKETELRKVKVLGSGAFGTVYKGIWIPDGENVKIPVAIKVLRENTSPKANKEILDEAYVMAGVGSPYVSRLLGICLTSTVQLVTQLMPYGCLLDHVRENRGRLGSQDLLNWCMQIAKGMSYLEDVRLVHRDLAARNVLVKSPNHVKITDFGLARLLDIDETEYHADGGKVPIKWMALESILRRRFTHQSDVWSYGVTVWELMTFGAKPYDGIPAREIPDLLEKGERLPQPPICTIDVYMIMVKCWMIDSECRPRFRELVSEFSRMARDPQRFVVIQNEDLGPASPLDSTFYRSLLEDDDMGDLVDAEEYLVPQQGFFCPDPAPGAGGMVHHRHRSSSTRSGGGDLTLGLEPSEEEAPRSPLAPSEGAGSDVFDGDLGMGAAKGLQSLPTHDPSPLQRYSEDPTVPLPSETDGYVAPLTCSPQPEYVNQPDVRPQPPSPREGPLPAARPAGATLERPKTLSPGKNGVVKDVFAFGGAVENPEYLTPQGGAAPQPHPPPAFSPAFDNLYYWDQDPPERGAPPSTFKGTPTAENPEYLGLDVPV
Structure (SMILES),viability [1],Her2 level [2],viability [3],viability [4],viability [5],differential viability (reversal) ([6]; H69AR cells + 2 uM doxorubicin),"viability [6, 9]","viability [6, 10]",inhibition [7],inhibition [8]
O=C1CC(=O)N(Cc2cccs2)C(=O)N1,93.5%,99% (inactive),93.5% (inactive),103% (inactive),101% (inactive),6.82% (inactive),94%,101%,-2.76% (inactive),-3.82% (inactive)
CC(=O)NC(Cc1c[nH]c2ccccc12)C(=O)OCC(=O)Nc1cc(C)on1 (stereo not given),91.5%,117% (inactive),91.5% (inactive),101% (inactive),97% (inactive),11% (inactive),86%,97%,3.46% (inactive),-7.83% (inactive)
CCOc1ccccc1NC(=O)C1CCCN1C(=O)OCc1ccccc1 (stereo not given),84.5%,93.5% (inactive),84.5% (inactive),111% (inactive),87.6% (inactive),2.29% (inactive),85.3%,87.6%,-1.71% (inactive),-10% (inactive)
Cn1nnnc1SCSc1nnnn1C,84%,83% (inactive),84% (inactive),95.5% (inactive),96.9% (inactive),7.5% (inactive),89.4%,96.9%,-5% (inactive),-0.95% (inactive)
Cc1nnc2n(Cc3ccccc3)c(=O)c3c4c(sc3n12)COC(C(C)C)C4 (stereo not given),124%,69% (inactive),124% (inactive),82.5% (inactive),76.2% (inactive),17% (inactive),59.2%,76.2%,-7.6% (inactive),11.9% (inactive)
O=c1[nH]c(CN2CCN(Cc3ccccc3)CC2)nc2sc3c(c12)CCC3,96%,87.5% (inactive),96% (inactive),98.9% (inactive),87.9% (inactive),0.67% (inactive),87.3%,87.9%,-4.86% (inactive),2.06% (inactive)
CS(=O)(=O)Nc1ccc(S(=O)(=O)Nc2nccs2)cc1,97%,90% (inactive),97% (inactive),116% (inactive),95.9% (inactive),3.66% (inactive),92.2%,95.9%,-2.93% (inactive),1.31% (inactive)
CC(=O)c1c(C)nc(C)nc1NC(=O)Cc1ccccc1,106%,102% (inactive),106% (inactive),93.9% (inactive),93.9% (inactive),-6.36% (inactive),100%,93.9%,-5% (inactive),-3.55% (inactive)
CCOC(=O)c1[nH]c(C)c(C(=O)NCC2CCCO2)c1C (stereo not given),99%,92% (inactive),99% (inactive),108% (inactive),101% (inactive),9.65% (inactive),91.3%,101%,-2.47% (inactive),-0.32% (inactive)
COc1ccc(-c2nc(C#N)c(N3CCOCC3)o2)cc1OC,111%,92% (inactive),111% (inactive),89.8% (inactive),84.5% (inactive),-0.495% (inactive),85%,84.5%,-1.3% (inactive),9% (inactive)
CCCNc1nc2c(c(=O)n(C)c(=O)n2C)n1Cc1cccc(C)c1,87.5%,85% (inactive),87.5% (inactive),83.7% (inactive),95.6% (inactive),-5.19% (inactive),101%,95.6%,-4.25% (inactive),-3.97% (inactive)
CCCN1C2=C(C(=O)CCC2)C(c2ccc(O)c(Br)c2)C2=C1CCCC2=O,96%,85.5% (inactive),96% (inactive),96.8% (inactive),91.8% (inactive),-1.01% (inactive),92.8%,91.8%,-7.11% (inactive),2% (inactive)
O=C(CCC(=O)N1CCc2ccccc2C1)N1CCN(S(=O)(=O)c2ccccc2)CC1,82%,116% (inactive),82% (inactive),84.4% (inactive),90.6% (inactive),-0.59% (inactive),91.2%,90.6%,4.81% (inactive),12.9% (inactive)
CCOC(=O)C1=C(C)OC(N)=C(C#N)C1c1ccoc1 (stereo not given),111%,107% (inactive),111% (inactive),88.1% (inactive),95.3% (inactive),11.2% (inactive),84%,95.3%,1.04% (inactive),-4.17% (inactive)
Cc1cccc(C2c3c(n(C)c(=O)n(C)c3=O)N=C3c4ccccc4C(=O)C32)c1 (stereo not given),101%,82.5% (inactive),101% (inactive),43.8% (inactive),24.3% (active),-9.63% (inactive),34%,24.3%,-7.47% (inactive),0.32% (inactive)
Cc1nc2c(C(=O)O)cnn2c(C)c1Cc1ccccc1F,97.5%,141% (inactive),97.5% (inactive),70.6% (inactive),87.4% (inactive),2.52% (inactive),84.8%,87.4%,1.84% (inactive),-8.33% (inactive)

Structure (SMILES),viability [1],Her2 level [2],viability [3],viability [4],viability [5],differential viability (reversal) ([6]; H69AR cells + 2 uM doxorubicin),"viability [6, 9]","viability [6, 10]",inhibition [7],inhibition [8]
c1ccn2c(SCc3cn4ccsc4n3)nnc2c1,104%,93.5% (inactive),104% (inactive),104% (inactive),110% (inactive),14% (inactive),95.7%,110%,-8.49% (inactive),3.49% (inactive)
Cc1cc(C)cc(NS(=O)(=O)c2ccc3[nH]cc(C(=O)NCc4ccco4)c(=O)c3c2)c1,97%,87% (inactive),97% (inactive),19% (active),41.1% (active),-35.9% (inactive),77%,41.1%,-5.39% (inactive),1.45% (inactive)
CC(=O)Nc1ccccc1-c1nc2ccc(C(=O)N3CCN(c4ccccc4)CC3)cc2[nH]c1=O,99.5%,88% (inactive),99.5% (inactive),86.2% (inactive),93.4% (inactive),-1.66% (inactive),95%,93.4%,-1.33% (inactive),1.15% (inactive)
CCn1nnc(-c2ccccc2NC(=O)c2ccc(-n3cnnn3)cc2)n1,95.5%,87% (inactive),95.5% (inactive),67.7% (inactive),75.7% (inactive),1.74% (inactive),73.9%,75.7%,-0.79% (inactive),1.15% (inactive)
O=C(Nc1cccnc1)c1cccc(NC(=O)c2ccco2)c1,97.5%,85% (inactive),97.5% (inactive),94.4% (inactive),89.9% (inactive),0.575% (inactive),89.3%,89.9%,-1.56% (inactive),4.1% (inactive)
COc1ccc(-c2noc(-c3ccccc3C(=O)Nc3cccnc3)n2)cc1OC,89.5%,83% (inactive),89.5% (inactive),80.6% (inactive),90.4% (inactive),14.8% (inactive),75.7%,90.4%,-3.6% (inactive),-2.38% (inactive)
c1ccc(-c2nnc(OCCN3CCOCC3)c3ccccc23)cc1,112%,118% (inactive),112% (inactive),87.3% (inactive),84.2% (inactive),-5.76% (inactive),89.9%,84.2%,-4.08% (inactive),2.62% (inactive)
CCN1C(=O)N(CC)C2C1N(C(C)=O)C(=O)N2C(C)=O (stereo not given),107%,102% (inactive),107% (inactive),104% (inactive),94.8% (inactive),11.9% (inactive),83%,94.8%,-5.66% (inactive),-2.18% (inactive)
CN=C1CC(C)(C)CC(=O)/C1=C(/O)CCC(=O)NC,104%,84% (inactive),104% (inactive),95.5% (inactive),102% (inactive),10.2% (inactive),92.1%,102%,-2.63% (inactive),-3.97% (inactive)
CCOC(=O)N1CCC(NC(=O)CSCc2nc(-c3cccc(OC)c3)oc2C)CC1,94.5%,91% (inactive),94.5% (inactive),97.7% (inactive),106% (inactive),2.79% (inactive),103%,106%,-2% (inactive),3.06% (inactive)
CCN(CC)c1ccc2cc(NC(=O)CCC(=O)O)c(=O)oc2c1,89%,99% (inactive),89% (inactive),81.1% (inactive),95.7% (inactive),-12.2% (inactive),108%,95.7%,-2.13% (inactive),-5.32% (inactive)
COC(=O)c1c(C#N)c(N)nc2c1CCC2,117%,97% (inactive),117% (inactive),90.6% (inactive),93.7% (inactive),0.57% (inactive),93.1%,93.7%,-5.2% (inactive),-4.13% (inactive)
C/C(N)=C(/C#N)C(=O)CSc1nnc(Nc2c(C)cccc2C)s1,108%,79.5% (inactive),108% (inactive),93.7% (inactive),103% (inactive),28.5% (inactive),74.6%,103%,-2.84% (inactive),3.02% (inactive)
Cc1ccc(-n2c(=O)c3sccc3n(CC(=O)NCc3ccco3)c2=O)cc1,107%,102% (inactive),107% (inactive),96.5% (inactive),99% (inactive),7.63% (inactive),91.4%,99%,-5.53% (inactive),-2.91% (inactive)
Cc1ccc(Nc2cc(C)nc3ncnn23)c(Cl)c1,85%,88.5% (inactive),85% (inactive),87% (inactive),97% (inactive),12.2% (inactive),84.9%,97%,-3.33% (inactive),-2.3% (inactive)
CCCCc1n[nH]c2c1C(=O)CC(C)(C)C2,73.5%,90.5% (inactive),73.5% (inactive),102% (inactive),96.9% (inactive),13.4% (inactive),83.5%,96.9%,-3.78% (inactive),0% (inactive)
